According to PubChem BioAssay AID492951 (Molecular Libraries Program, Specialized Chemistry Center, …, 2010):
Activity calls are given as the source filed them.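 How the source made its calls: active means inhibition above 10%; inactive means the rest.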

Molecular target: Hexokinase-4 (Homo sapiens) (UniProt P35557)
Experiment: human glucokinase inhibition, counter-screen for TbHK1 inhibitor project, biochemical, recombinant hGlck (AID 492951)
Settings: G6PDH-coupled NADH absorbance 340 nm, at 10 µM
In short: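 Material: Recombinant human glucokinase, G6PDH-coupled | Medium: TEA buffer pH 7.9 with 3.3 mM MgCl2, 0.75 mM NAD+ | Also added: 20 mM glucose as reaction starter, plus 1 mM ATP | Compound dosing: One dose, 10 µM final | Schedule: 10 min preincubation at room temperature | Measured by: A340 of NADH | Repeats: Three replicates per compound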

Chain of Hexokinase-4 (Homo sapiens) (P35557 whole entry, looked up): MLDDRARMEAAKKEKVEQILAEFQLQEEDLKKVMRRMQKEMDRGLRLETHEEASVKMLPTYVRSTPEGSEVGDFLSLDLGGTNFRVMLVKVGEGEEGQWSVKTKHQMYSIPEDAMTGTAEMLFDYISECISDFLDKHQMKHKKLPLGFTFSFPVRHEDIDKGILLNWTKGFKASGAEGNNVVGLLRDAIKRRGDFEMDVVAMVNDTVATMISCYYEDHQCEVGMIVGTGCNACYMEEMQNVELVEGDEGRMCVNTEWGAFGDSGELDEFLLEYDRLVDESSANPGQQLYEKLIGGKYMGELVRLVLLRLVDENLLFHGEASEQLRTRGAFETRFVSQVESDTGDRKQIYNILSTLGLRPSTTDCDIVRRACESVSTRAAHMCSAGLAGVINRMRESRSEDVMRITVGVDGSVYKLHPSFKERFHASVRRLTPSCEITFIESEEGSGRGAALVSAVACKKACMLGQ

Row | SMILES | outcome
1 | O=c1ccsn1-c1ccccc1 | inactive
2 | O=C1CCN(C(=O)Nc2cc(Cl)ccc2C(=O)O)CC1 | inactive
